Laboratory results published in paper PMC7246176 (Nature chemical biology, 2020).
Read-outs that look alike come from different tables or passages of the source.

Assays:
[1] = molecular target: T1, DCLK2 (Homo sapiens, UniProt Q8N568); assay: DCLK2 KINOMEscan binding assay
T1 sequence (Q8N568 1-766): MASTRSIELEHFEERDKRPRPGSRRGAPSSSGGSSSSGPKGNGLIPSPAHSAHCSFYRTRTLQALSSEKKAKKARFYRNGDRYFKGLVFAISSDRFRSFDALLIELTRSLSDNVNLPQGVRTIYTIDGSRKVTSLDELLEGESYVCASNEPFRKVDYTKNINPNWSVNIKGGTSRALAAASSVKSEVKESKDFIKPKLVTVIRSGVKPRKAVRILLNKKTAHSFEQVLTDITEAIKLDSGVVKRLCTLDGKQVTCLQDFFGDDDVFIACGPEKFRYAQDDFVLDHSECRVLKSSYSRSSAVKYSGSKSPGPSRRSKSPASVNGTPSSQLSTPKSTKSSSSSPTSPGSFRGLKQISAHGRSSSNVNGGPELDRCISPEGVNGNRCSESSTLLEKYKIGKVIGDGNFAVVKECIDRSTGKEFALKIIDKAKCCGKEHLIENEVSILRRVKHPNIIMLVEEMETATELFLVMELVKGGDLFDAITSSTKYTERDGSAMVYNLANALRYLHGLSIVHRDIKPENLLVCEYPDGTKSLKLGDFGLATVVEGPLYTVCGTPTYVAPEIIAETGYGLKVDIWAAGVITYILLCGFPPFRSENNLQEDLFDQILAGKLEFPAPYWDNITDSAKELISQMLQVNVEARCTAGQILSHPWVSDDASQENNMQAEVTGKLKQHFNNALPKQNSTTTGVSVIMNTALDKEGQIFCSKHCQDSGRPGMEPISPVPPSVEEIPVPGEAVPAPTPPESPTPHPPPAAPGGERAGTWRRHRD
Summary of the method: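 KINOMEscan competition binding run by a contract lab. Test compound in 12-point dose response, top concentration 10 μM. Values are the mean of n = 2 biologically independent samples.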

[2] = molecular target: T2, DCLK1-Nluc in HCT116 cells (Homo sapiens, UniProt O15075); assay: DCLK1 NanoBRET target engagement assay in HCT116 cells; type: cell-based
T2 sequence (O15075 1-729 isoform O15075-2): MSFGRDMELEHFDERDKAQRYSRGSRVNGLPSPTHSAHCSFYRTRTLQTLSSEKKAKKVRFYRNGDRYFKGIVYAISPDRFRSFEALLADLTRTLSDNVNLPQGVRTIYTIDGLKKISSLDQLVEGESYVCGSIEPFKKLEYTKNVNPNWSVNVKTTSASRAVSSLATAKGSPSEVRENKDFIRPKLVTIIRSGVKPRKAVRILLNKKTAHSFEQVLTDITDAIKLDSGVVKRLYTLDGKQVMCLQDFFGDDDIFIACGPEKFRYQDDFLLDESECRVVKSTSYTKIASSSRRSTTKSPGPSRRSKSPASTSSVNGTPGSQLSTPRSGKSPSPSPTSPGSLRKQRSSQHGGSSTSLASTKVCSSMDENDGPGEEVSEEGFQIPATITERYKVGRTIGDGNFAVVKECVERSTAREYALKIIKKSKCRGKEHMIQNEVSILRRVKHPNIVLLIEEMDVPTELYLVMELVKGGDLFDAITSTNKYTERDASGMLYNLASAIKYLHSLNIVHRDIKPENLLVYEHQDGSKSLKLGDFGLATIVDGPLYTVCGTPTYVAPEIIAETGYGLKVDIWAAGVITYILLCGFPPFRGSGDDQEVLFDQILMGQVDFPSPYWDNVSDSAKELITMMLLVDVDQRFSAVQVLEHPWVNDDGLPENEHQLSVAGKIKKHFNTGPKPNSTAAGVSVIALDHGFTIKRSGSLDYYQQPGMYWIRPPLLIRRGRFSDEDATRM

[3] = molecular target: T3, DCLK1 (Homo sapiens, UniProt O15075); assay: 33P-ATP DCLK1 kinase assay; type: biochemical; settings: ATP 50 μM (Km)
T3 sequence (O15075 1-740): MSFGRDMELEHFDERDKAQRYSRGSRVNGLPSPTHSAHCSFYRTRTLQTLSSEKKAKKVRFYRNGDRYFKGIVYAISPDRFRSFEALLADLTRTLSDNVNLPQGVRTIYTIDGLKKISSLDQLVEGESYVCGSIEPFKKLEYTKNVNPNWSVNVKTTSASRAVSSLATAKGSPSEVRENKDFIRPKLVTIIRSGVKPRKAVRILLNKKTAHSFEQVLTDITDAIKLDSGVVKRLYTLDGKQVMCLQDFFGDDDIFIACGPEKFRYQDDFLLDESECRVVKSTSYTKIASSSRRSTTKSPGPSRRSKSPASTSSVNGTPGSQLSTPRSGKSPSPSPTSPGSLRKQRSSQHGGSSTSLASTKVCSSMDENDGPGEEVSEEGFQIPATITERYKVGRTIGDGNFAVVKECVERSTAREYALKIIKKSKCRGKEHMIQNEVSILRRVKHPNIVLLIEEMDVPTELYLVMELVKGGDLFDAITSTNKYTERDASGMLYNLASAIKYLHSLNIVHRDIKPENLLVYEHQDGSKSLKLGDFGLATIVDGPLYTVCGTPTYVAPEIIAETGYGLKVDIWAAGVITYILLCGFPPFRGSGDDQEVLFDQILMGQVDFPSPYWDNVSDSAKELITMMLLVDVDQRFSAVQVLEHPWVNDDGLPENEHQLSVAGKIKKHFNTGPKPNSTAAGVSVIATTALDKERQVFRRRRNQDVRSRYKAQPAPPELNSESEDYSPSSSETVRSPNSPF

[4] = system: PATU-8902 cells; assay: Cell viability, ultra-low adherent 3D-spheroid culture, PATU-8902; type: cell-based, human; settings: read-out: PATU-8902 cells 3D spheroid culture IC50
Summary of the method: (§1)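 PATU-8988T and PATU-8902 cells were plated at 100 cells/well in 50 μL media, either adherent (2D) or in ultra-low attachment spheroid plates (3D), overnight. Test compound was pin-transferred and cells were incubated 120 h. Viability was read by CellTiter-Glo luminescence after 15 min at room temperature. Data were normalized to DMSO-treated wells per cell line and fitted.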

[5] = system: PATU-8988T cells; assay: Cell viability, 2D-adherent monolayer culture, PATU-8988T; type: cell-based, human; settings: 120 h, read-out: PATU-8988T cells 2D monolayer culture IC50
Summary of the method: as §1

[6] = molecular target: T3, DCLK1; assay: DCLK1 KINOMEscan binding assay
[7] = system: PATU-8988T cells; assay: Cell viability, ultra-low adherent 3D-spheroid culture, PATU-8988T; type: cell-based, human; settings: 120 h, read-out: PATU-8988T cells 3D spheroid culture IC50
Summary of the method: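 PATU-8902 or PATU-8988T cells were plated at 100 cells/well and left overnight to adhere (2D plates) or to form spheroids (ultra-low-attachment 3D spheroid plates). Compound was pin-transferred, then 120 h incubation. Viability by CellTiter-Glo luminescence after 15 min at room temperature, normalized to DMSO-treated wells for each cell line.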

Row | IC50 ([1]; read-out: DCLK2 binding assay IC50, KINOMEscan) | IC50 ([2]; read-out: DCLK1 cellular assay IC50, nanoBRET, HCT116 cells) | IC50 ([3]; read-out: DCLK1 kinase assay IC50, 33P-ATP) | IC50 ([6]; read-out: DCLK1 binding assay IC50, KINOMEscan) | Compound | IC50 [1] | IC50 [2] | IC50 ([3]; DCLK1 kinase assay IC50, 33P-ATP) | IC50 ([4]; Homo sapiens, PaTu 8902, 120 h) | IC50 ([5]; Homo sapiens, PaTu 8988t) | IC50 [6] | IC50 ([7]; Homo sapiens, PaTu 8988t) | IC50 ([4]; cell viability, 120 h, P.R. = partial response) | IC50 ([5]; cell viability, P.R. = partial response) | IC50 ([7]; cell viability)
1 | – | – | – | – | COc1cc(N2CCN(C)CC2)ccc1Nc1ncc2c(n1)N(C)c1ccccc1C(=O)N2CC(F)(F)F [DCLK1-IN-1] | 0.031 µM | 0.279 µM | 0.0572 µM | > 20 µM | > 20 µM | 0.0095 µM | > 20 µM | – | – | –
2 | 3.6 µM | 1.15 µM | 0.104 µM | 1.4 µM | CCOc1cc(N2CCC(O)CC2)ccc1Nc1ncc2c(n1)N(C)c1ccccc1C(=O)N2C [XMD8-92] | – | – | – | – | – | – | – | > 20 µM | 2.02 µM | 6.06 µM
